Laboratory results published in ChEMBL document CHEMBL1123591, “Synthetic analogues of tetrahydrobiopterin with cofactor activity for aromatic amino acid hydroxylases” (1987).

Columns and labels:
[1] = biological target: T1, Tyrosine 3-monooxygenase (Bos taurus) (UniProt P17289); assay: Cofactor activity in bovine adrenal medulla tyrosine hydroxylase assay as relative velocity
T1 sequence (whole entry): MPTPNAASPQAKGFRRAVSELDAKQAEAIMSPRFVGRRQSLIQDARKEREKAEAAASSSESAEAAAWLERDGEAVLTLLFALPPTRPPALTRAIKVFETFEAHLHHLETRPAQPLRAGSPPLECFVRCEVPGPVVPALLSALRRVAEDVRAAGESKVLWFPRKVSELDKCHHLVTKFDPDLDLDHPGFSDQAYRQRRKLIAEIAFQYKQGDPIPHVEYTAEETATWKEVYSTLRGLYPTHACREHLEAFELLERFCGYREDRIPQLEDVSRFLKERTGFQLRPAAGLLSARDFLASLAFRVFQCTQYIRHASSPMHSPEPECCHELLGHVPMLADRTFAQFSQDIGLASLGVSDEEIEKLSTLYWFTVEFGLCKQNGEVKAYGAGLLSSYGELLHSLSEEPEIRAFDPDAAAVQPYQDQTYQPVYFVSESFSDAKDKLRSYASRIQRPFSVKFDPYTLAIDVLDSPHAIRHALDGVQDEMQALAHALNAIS
How it was run: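 Tyrosine hydroxylase was purified from bovine adrenal medulla by partial trypsin digestion, giving a model of the high-affinity form, then ammonium sulfate fractionation. Activity was measured as release of ³H₂O from L-(3,5-³H)tyrosine, with velocities expressed relative to tetrahydrobiopterin.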

[2] = biological target: T2, Phenylalanine-4-hydroxylase (Rattus norvegicus) (UniProt P04176); assay: Tested in isolated enzyme assay for its cofactor activity against phenylalanine hydroxylase (isolated from rat liver) expressed as relative velocity
T2 sequence (whole entry): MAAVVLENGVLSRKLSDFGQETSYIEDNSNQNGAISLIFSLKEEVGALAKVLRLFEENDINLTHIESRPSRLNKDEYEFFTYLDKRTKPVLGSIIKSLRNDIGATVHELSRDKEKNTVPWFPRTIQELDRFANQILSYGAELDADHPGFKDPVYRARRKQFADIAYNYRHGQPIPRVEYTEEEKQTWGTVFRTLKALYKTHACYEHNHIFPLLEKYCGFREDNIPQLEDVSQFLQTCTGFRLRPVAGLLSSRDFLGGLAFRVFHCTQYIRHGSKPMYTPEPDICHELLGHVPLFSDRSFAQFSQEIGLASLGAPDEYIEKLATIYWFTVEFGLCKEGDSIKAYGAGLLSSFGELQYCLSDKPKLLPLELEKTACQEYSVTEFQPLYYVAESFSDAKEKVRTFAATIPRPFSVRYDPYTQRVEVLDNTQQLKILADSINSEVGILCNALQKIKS
How it was run: (§1)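 Phenylalanine hydroxylase was isolated from rat liver and purified on phenyl-Sepharose. Tyrosine formed was quantified by liquid chromatography with fluorescence detection, and velocities were expressed relative to tetrahydrobiopterin.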

[3] = biological target: T3, Tryptophan 5-hydroxylase 1 (Rattus norvegicus) (UniProt P09810); assay: Tested in isolated enzyme assay for its cofactor activity against tryptophan hydroxylase (isolated from rat brain stem) expressed as relative velocity
T3 sequence (whole entry): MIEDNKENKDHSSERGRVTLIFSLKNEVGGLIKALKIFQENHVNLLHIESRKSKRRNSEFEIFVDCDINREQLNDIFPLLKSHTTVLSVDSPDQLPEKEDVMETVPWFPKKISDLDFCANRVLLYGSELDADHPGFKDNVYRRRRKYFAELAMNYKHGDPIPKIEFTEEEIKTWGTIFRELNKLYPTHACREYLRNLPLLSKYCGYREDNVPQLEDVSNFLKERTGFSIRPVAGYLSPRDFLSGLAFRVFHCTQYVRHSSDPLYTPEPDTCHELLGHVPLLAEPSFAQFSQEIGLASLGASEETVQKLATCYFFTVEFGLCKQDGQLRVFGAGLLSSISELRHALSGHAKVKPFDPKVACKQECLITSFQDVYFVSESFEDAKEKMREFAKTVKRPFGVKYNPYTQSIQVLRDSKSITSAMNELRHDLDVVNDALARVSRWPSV
How it was run: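 The tryptophan hydroxylase source was a desalted 40000g supernatant of rat brain stem, with velocities expressed relative to tetrahydrobiopterin.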

[4] = tested on: dihydropteridine reductase; assay: Tested in isolated enzyme assay for its cofactor activity against dihydropteridine reductase expressed as Michaelis-Menten constant (calculated in the presence of platinum catalyst)
[5] = tested on: dihydropteridine reductase; assay: Tested in isolated enzyme assay for its cofactor activity against dihydropteridine reductase expressed as Michaelis-Menten constant
[6] = biological target: T2, Phenylalanine-4-hydroxylase (Rattus norvegicus); assay: Tested in isolated enzyme assay for its cofactor activity against phenylalanine hydroxylase (iisolated from rat liver) expressed as relative velocity; how it was run: as §1

Relative velocity [1] | Relative velocity [2] | Relative velocity [3] | Relative velocity [6] | SMILES | Km [4] | Km [5]
119% | 39% | 40% | – | CC1(C)CNc2nc(N)nc(O)c2N1 | 260 µM | –
135% | 22% | 52% | – | CCCCOCC1CNc2nc(N)nc(O)c2N1 (configuration not stated) | – | 3 µM
130% | 4% | – | – | CC(C)(C)OCC1CNc2nc(N)nc(O)c2N1 (configuration not stated) | – | 5 µM
154% | – | 154% | 238% | CC1CNc2nc(N)[nH]c(=O)c2N1 (configuration not stated) | – | 13 µM
154% | – | 85% | 155% | CCOCC1CNc2nc(N)nc(O)c2N1 (configuration not stated) | – | 6 µM
137% | 15% | 44% | – | CC(C)OCC1CNc2nc(N)nc(O)c2N1 (configuration not stated) | – | 4 µM
85% | – | – | – | CCCCCOCC1CNc2nc(N)nc(O)c2N1 (configuration not stated) | – | –

The next lines start with the compound.

SMILES | Relative velocity [1] | Relative velocity [2] | Relative velocity [3] | Relative velocity [6] | Km [4] | Km [5]
CC(C)COCC1CNc2nc(N)nc(O)c2N1 (configuration not stated) | 110% | – | – | – | – | –
COCC1CNc2nc(N)nc(O)c2N1 (configuration not stated) | 126% | – | 65% | 138% | – | 9 µM
CCCCCCCCOCC1CNc2nc(N)nc(O)c2N1 (configuration not stated) | 48% | 3% | 32% | – | – | –
CCCOCC1CNc2nc(N)nc(O)c2N1 (configuration not stated) | 92% | 32% | 54% | – | – | 2 µM
CC(O)C(O)C1CNc2nc(N)nc(O)c2N1 (configuration not stated) | 100% | – | 100% | 100% | – | 2 µM
COCCOCC1CNc2nc(N)nc(O)c2N1 (configuration not stated) | 131% | 36% | – | – | – | –
